Assay results reported in ChEMBL document CHEMBL1145016, “Synthesis and antitumor activity of conjugates of muramyldipeptide or normuramyldipeptide with hydroxyacridine/acridone derivatives” (J Med Chem, 2003).
Active and inactive are the calls of the source.

Tests used:
MCF7 = assay: Tested for cytotoxicity of compound against MCF-7 (breast) cell line; IA means inactive.; format: functional, cell-based; conditions: Homo sapiens
NCI-H460 = assay: Tested for cytotoxicity of compound against NCI-H460 (lung)cell line; IA means inactive.; format: functional, cell-based; conditions: Homo sapiens
SF-268 = assay: Tested for cytotoxicity of compound against SF-268 (CNS) cell line; IA means inactive.; format: functional, cell-based; conditions: Homo sapiens
Mus musculus [1] = assay: Evaluated in vivo for toxic deaths of mice at 8.40 mg/kg for 8 days by intraperitoneal treatment on UACC-62 melanoma cell line; conditions: ip, 8.4 mg/kg, 192 h
Mus musculus [2] = assay: Evaluated in vivo for percent growth delay in mice at 5.60 mg/kg for 8 days by intraperitoneal treatment on COLO 205 colon cell line; conditions: dose 5.6 mg/kg
[3] = Evaluated in vivo for intraperitoneal score in hallow fiber assay; format: functional
How it was run: (§1)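 NCI hollow fiber preliminary in vivo assay; scores recorded separately for intraperitoneal (ip) and subcutaneous (sc) fiber implantation sites, with an activity criterion applied (Y/N). Procedure detailed in prior work.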

Mus musculus [4] = assay: Evaluated in vivo for toxic deaths of mice at 3.35 mg/kg for 10 days by intraperitoneal treatment on NCI-H522 non-small cell lung cell line; conditions: ip, 240 h
Mus musculus [5] = assay: Evaluated in vivo for percent of tumor weight in treated/control of mice at 3.35 mg/kg for 7 days by intraperitoneal treatment on SK-MEL-28 melanoma cell line
Mus musculus [6] = assay: Evaluated in vivo for toxic deaths of mice at 5.60 mg/kg for 12 days by intraperitoneal treatment on COLO 205 colon cell line; format: toxicity, organism-based; set-up: dose 5.6 mg/kg, route intraperitoneal; conditions: ip, 5.6 mg/kg, 288 h
How it was run: (§2)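 Nude mice carrying subcutaneous human tumor xenografts, tested at NCI Bethesda; compound given on the stated schedule, intraperitoneally (IP) or intravenously (IV). Three dose levels were tested, and the table reports only the optimal one. Toxic deaths are scored per treatment group alongside tumor weight end points.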

Mus musculus [7] = assay: Evaluated in vivo for percent treated/control of mice at 3.35 mg/kg for 10 days by intraperitoneal treatment on NCI-H522 non-small cell lung cell line
[8] = Tested for cytotoxicity (lethal concentration) of compound, activity expressed as MID log LC50; format: functional
How it was run: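 MID is the calculated mean of LC50 concentrations (M) across the cell line panel, where LC50 is the half-lethal concentration. It is reported as a log value.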

Mus musculus [9] = assay: Evaluated in vivo for toxic deaths of mice at 5.60 mg/kg for 24 (38) days by intraperitoneal treatment on MDA-MB-435 breast […] cell line; format: toxicity, organism-based; set-up: dose 5.6 mg/kg, route intraperitoneal; conditions: ip, 5.6 mg/kg; how it was run: as §2
Mus musculus [10] = assay: Evaluated in vivo for percent of tumor weight in treated/control of mice at 5.60 mg/kg for 8 days by intraperitoneal treatment on COLO 205 colon cell line; conditions: dose 5.6 mg/kg
Mus musculus [11] = assay: Evaluated in vivo for percent of tumor weight in treated/control of mice 5.60 at mg/kg for 11 days by intraperitoneal treatment on A498 renal cell line
[12] = Evaluated in vivo for subcutaneous score in hallow fiber assay; format: functional; how it was run: as §1
Mus musculus [13] = assay: Evaluated in vivo for percent growth delay in mice at 5.60 mg/kg for 11 days by intraperitoneal treatment on A498 renal cell line; conditions: dose 5.6 mg/kg
Mus musculus [14] = assay: Evaluated in vivo for toxic deaths of mice at 5.60 mg/kg for 5 days by intraperitoneal treatment on HCT-15 colon cell line; format: toxicity, organism-based; set-up: dose 5.6 mg/kg, route intraperitoneal; conditions: ip, 5.6 mg/kg, 120 h; how it was run: as §2
Mus musculus [15] = assay: Evaluated in vivo for percent growth delay in mice at 3.35 mg/kg for 7 days by intraperitoneal treatment on SK-MEL-28 melanoma cell line
Mus musculus [16] = assay: Evaluated in vivo for percent of tumor weight in treated/control of mice at 5.60 mg/kg by intraperitoneal treatment; conditions: dose 5.6 mg/kg
Mus musculus [17] = assay: Evaluated in vivo for percent growth delay in mice at 5.60 mg/kg for 15 days by intraperitoneal treatment on UACC-257 melanoma cell line; conditions: dose 5.6 mg/kg
Mus musculus [18] = assay: Evaluated in vivo for percent growth delay in mice at 8.40 mg/kg for 8 days by intraperitoneal treatment on UACC-62 melanoma cell line; conditions: dose 8.4 mg/kg
Mus musculus [19] = assay: Evaluated in vivo for percent of tumor weight in treated/control of mice at 8.40 mg/kg for 8 days by intraperitoneal treatment on UACC-62 melanoma cell line; conditions: dose 8.4 mg/kg
Mus musculus [20] = assay: Evaluated in vivo for toxic deaths of mice at 3.35 mg/kg for 7 days by intraperitoneal treatment on SK-MEL-28 melanoma cell line; conditions: ip, 168 h
Mus musculus [21] = assay: Evaluated in vivo for percent growth delay in mice at 5.60 mg/kg for 7 days by intraperitoneal treatment on AS283 lymphoma cell line; format: functional; conditions: dose 5.6 mg/kg
[22] = Evaluated in vivo for intraperitoneal + subcutaneous score in hallow fiber assay; format: functional; how it was run: as §1
Mus musculus [23] = assay: Evaluated in vivo for percent growth delay in mice at 3.35 mg/kg for 10 days by intraperitoneal treatment on NCI-H522 non-small cell lung cell line

Which IA (MCF7) does the source give for `CC(=O)N[C@@H]1[C@H](OCc2ccccc2)OC(CO)C(O)[C@H]1OC(C)C(=O)N[C@@H](C(=O)N[C@H](CCC(=O)OCCNC(=O)c1cccc2c(=O)c3ccccc3[nH]c12)C(N)=O)C(C)C` (stereo partly drawn) here?
Its IA is “inactive”.

And the IA (NCI-H460)?
The IA was “inactive”.

And the IA (SF-268)?
Its IA is “inactive”.

For `CC(=O)N[C@@H]1[C@H](OCc2ccccc2)OC(CO)C(O)[C@H]1OC(C)C(=O)N[C@H](C)C(=O)N[C@H](CCC(=O)OCCCNc1c2ccccc2nc2cccc([N+](=O)[O-])c12)C(N)=O` (stereo partly drawn), which Toxic deaths (Mus musculus [1]) is on record?
Its Toxic deaths is 0.

And the Growth delay (T-C/C) (Mus musculus [2])?
Its Growth delay (T-C/C) is -7%.

What about the Score [3] of the same molecule?
Its Score is 2.

And the Toxic deaths (Mus musculus [4])?
The Toxic deaths was 1.

What about the Tumor weight (Mus musculus [5]) of the same molecule?
The Tumor weight was 105%.

And the Toxic deaths (Mus musculus [6])?
The Toxic deaths was 1.

And the Tumor weight (Mus musculus [7])?
Its Tumor weight is 89%.

What about the “MID log LC50” value [8] of the same molecule?
Its value is 5.78 M.

What about the Toxic deaths (Mus musculus [9]) of the same molecule?
Its Toxic deaths is 1.

And the Tumor weight (Mus musculus [10])?
The Tumor weight was 65%.

What about the Tumor weight (Mus musculus [11]) of the same molecule?
The Tumor weight was 68%.

What about the Score [12] of the same molecule?
The Score was 2.

And the “Growth delay (T-C/C)” value (Mus musculus [13])?
The value was 3%.

What about the Toxic deaths (Mus musculus [14]) of the same molecule?
Its Toxic deaths is 2.

And the Growth delay (T-C/C) (Mus musculus [15])?
Its Growth delay (T-C/C) is -3%.

And the Tumor weight (Mus musculus [16])?
The Tumor weight was 60%.

What about the “Growth delay (T-C/C)” value (Mus musculus [17]) of the same molecule?
Its value is 1%.

And the “Growth delay (T-C/C)” value (Mus musculus [18])?
The value was 107%.

What about the Tumor weight (Mus musculus [19]) of the same molecule?
The Tumor weight was 1%.

And the Toxic deaths (Mus musculus [20])?
Its Toxic deaths is 0.

What about the “Growth delay (T-C/C)” value (Mus musculus [21]) of the same molecule?
Its value is 16%.

What about the Score [22] of the same molecule?
The Score was 4.

And the “Growth delay (T-C/C)” value (Mus musculus [23])?
Its value is 1%.

For `CC(=O)N[C@@H]1[C@H](OCc2ccccc2)OC(CO)C(O)[C@H]1OCC(=O)N[C@H](C)C(=O)N[C@H](CCC(=O)OCCNC(=O)c1cccc2cc3ccccc3nc12)C(N)=O` (stereo partly drawn), which IA (MCF7) is on record?
Its IA is “inactive”.

And the IA (NCI-H460)?
The IA was “inactive”.

And the IA (SF-268)?
The IA was “inactive”.

For `O=[N+]([O-])c1cccc2nc3ccccc3c(NCCO)c12`, which “MID log LC50” value [8] is on record?
The value was 5.9 M.

With `CC(=O)N[C@@H]1[C@H](OCc2ccccc2)OC(CO)C(O)[C@H]1OC(C)C(=O)N[C@H](C)C(=O)N[C@H](CCC(=O)OCCCNC(=O)c1cccc2cc3ccccc3nc12)C(N)=O` (stereo partly drawn) as the molecule, how does the IA (MCF7) read?
Its IA is “inactive”.

What about the IA (NCI-H460) of the same molecule?
The IA was “inactive”.

What about the IA (SF-268) of the same molecule?
Its IA is “inactive”.
